Laboratory results as given in ChEMBL document CHEMBL1158097, “Kahalalide derivatives from the Indian sacoglossan mollusk Elysia grandifolia” (J Nat Prod, 2006).
Activity calls are given as the source filed them. No cut-off for these calls is given here.

Columns and labels:
MCF7 = test: Cytotoxicity against human MCF7 cells after 24 hrs by MTT assay; assay type: functional, cell-based; details: MCF7, 24 h
How it was run: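 MCF7 cells were exposed to compounds for 24 h, and viability was read as MTT reduction by absorbance of reduced MTT at 560 nm. DMSO served as control. Data are mean ± SEM, n = 3.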

Cladosporium herbarum = test: Antifungal activity against Cladosporium herbarum DSM 62121 at 5 ug/disk after 24 hrs by agar diffusion assay; assay type: functional; details: for zone of inhibition at 5 µg/disc: DSM 62121, 24 h, read-out: IZ
Cladosporium cucumerinum = test: Antifungal activity against Cladosporium cucumerinum DSM 62122 at 5 ug/disk after 24 hrs by agar diffusion assay; assay type: functional; details: for zone of inhibition at 5 µg/disc: DSM 62122, 24 h, read-out: IZ
Saccharomyces cerevisiae = test: Antifungal activity against Saccharomyces cerevisiae DSM 1333 at 5 ug/disk after 24 hrs by agar diffusion assay; assay type: functional, organism-based
Bacillus subtilis = test: Antibacterial activity against Bacillus subtilis DSM 2109 at 5 ug/disk after 24 hrs by agar diffusion assay; assay type: functional, organism-based
Escherichia coli = test: Antibacterial activity against Escherichia coli DSM 10290 at 5 ug/disk after 24 hrs by agar diffusion assay; assay type: functional, organism-based
[1] = Cytotoxicity against mouse L1578Y cells after 24 hrs by MTT assay; assay type: functional, cell-based
HeLa = test: Cytotoxicity against human HeLa cells after 24 hrs by MTT assay; assay type: functional, cell-based
H4IIE = test: Cytotoxicity against rat H4IIE cells after 24 hrs by MTT assay; assay type: functional, cell-based
PC-12 = test: Cytotoxicity against rat PC12 cells after 24 hrs by MTT assay; assay type: functional, cell-based

C/C=C1\NC(=O)[C@H](Cc2ccccc2)NC(=O)C(C(C)C)NC(=O)C(C(C)C)NC(=O)[C@H](NC(=O)[C@H](NC(=O)[C@H](CCCN)NC(=O)[C@H]2CCCN2C(=O)C(NC(=O)C(NC(=O)C(NC(=O)[C@@H](CCC(=O)O)NC(=O)CCCC(O)CC(C)C)C(C)C)C(C)C)C(C)C)[C@@H](C)CC)[C@@H](C)OC(=O)C(C(C)C)NC1=O (some centres undefined) [KAHALALIDE S]
IC50 (MCF7): 3.55 µM | Activity (Cladosporium herbarum): inactive | Activity (Cladosporium cucumerinum): inactive | Activity (Saccharomyces cerevisiae): inactive | Activity (Bacillus subtilis): inactive | Activity (Escherichia coli): inactive

C/C=C1\NC(=O)[C@H](Cc2ccccc2)NC(=O)[C@@H](C(C)C)NC(=O)[C@@H]([C@H](C)CC)NC(=O)[C@H](NC(=O)[C@H](NC(=O)[C@H](CCCN)NC(=O)[C@H]2CCCN2C(=O)[C@H](NC(=O)[C@@H](NC(=O)[C@@H](NC(=O)[C@H](NC(=O)CCCC(C)C)C(C)C)[C@@H](C)O)C(C)C)C(C)C)[C@H](C)CC)[C@H](C)OC(=O)[C@H](C(C)C)NC1=O [KAHALALIDE F]
IC50 (MCF7): 0.22 µM | IC50 [1]: 4.26 µM | Activity (HeLa): inactive | Activity (H4IIE): inactive | Activity (PC-12): inactive | zone of inhibition at 5 µg/disc (Cladosporium herbarum): 17 mm | zone of inhibition at 5 µg/disc (Cladosporium cucumerinum): 24 mm | Activity (Saccharomyces cerevisiae): inactive | Activity (Bacillus subtilis): inactive | Activity (Escherichia coli): inactive

NYSTATIN
inhibition zone (IZ) (Cladosporium herbarum): 19 mm | inhibition zone (IZ) (Cladosporium cucumerinum): 39 mm

CC(C)CCCCCC1CC(=O)N[C@H](C)C(=O)N[C@H](C)C(=O)NC(CC(C)C)C(=O)N2CCC[C@H]2C(=O)NC(CC(C)C)C(=O)N[C@@H](Cc2c[nH]c3ccccc23)C(=O)O1 (some centres undefined) [KAHALALIDE E]
IC50 (MCF7): 4.5 µM

C/C=C1\NC(=O)[C@H](Cc2ccccc2)NC(=O)C(C(C)C)NC(=O)C(C(C)C)NC(=O)[C@H](NC(=O)[C@H](NC(=O)[C@H](CCCN)NC(=O)[C@H]2CCCN2C(=O)C(NC(=O)C(NC(=O)C(NC(=O)[C@@H](CCC(=O)O)NC(=O)CCCCCC(C)C)C(C)C)C(C)C)C(C)C)[C@@H](C)CC)[C@@H](C)OC(=O)C(C(C)C)NC1=O (some centres undefined) [KAHALALIDE R]
IC50 (MCF7): 0.14 µM | IC50 [1]: 4.28 µM | Activity (HeLa): inactive | Activity (H4IIE): inactive | Activity (PC-12): inactive | zone of inhibition at 5 µg/disc (Cladosporium herbarum): 16 mm | zone of inhibition at 5 µg/disc (Cladosporium cucumerinum): 24 mm | Activity (Saccharomyces cerevisiae): inactive | Activity (Bacillus subtilis): inactive | Activity (Escherichia coli): inactive
